Yeast growth inh: reduces growth of yeast BB579 in restrictive medium; S. cerevisiae BB579 growth, OD615, 48 h; inhibition, % at 10 µM; actives 0.51% (n = 140,000);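 active means inhibition above a set limit, 3 SD over the mean compound inhibition, cut at about 44% in these data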
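Assay system: S. cerevisiae DeaD strain BB579 yeast. Medium: CSMM-D restrictive synthetic medium containing dextrose (glucose). Times: 4 h cell preincubation, 48 h compound exposure, 30 °C humidified. Signal: OD615 turbidity measurement. Benchmarks: positive control amphotericin B 10 µg/mL.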
TbHK1 inh: blocks Trypanosoma brucei hexokinase 1 activity; actives 0.11% (n = 220,000); inhibition, % at 10 µM; recombinant TbHK1, G6PDH-coupled NADH A340;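 active means inhibition of 50% or more in the single-dose primary screen; inactive means inhibition below 50%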
RBBP9 inh: blocks human serine hydrolase RBBP9 | actives 0.2% (n = 220,000) | recombinant RBBP9, FP-Rh probe fluorescence polarization | inhibition, % at 7.94 µM | O75884;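 active means inhibition above the campaign mean of all tested compounds plus 3 SD, cut at about 14% in these data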;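 further: plate controls were DMSO wells with RBBP9 for no effect and wells lacking RBBP9 protein for full effect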
Target sequence (O75884 whole entry, looked up): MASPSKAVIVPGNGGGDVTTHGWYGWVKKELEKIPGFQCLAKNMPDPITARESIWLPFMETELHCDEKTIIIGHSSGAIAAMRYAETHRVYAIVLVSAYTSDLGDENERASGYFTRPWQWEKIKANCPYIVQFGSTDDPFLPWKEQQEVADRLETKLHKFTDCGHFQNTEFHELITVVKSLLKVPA
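System: RBBP9 protein / Buffer or medium: Tris/NaCl buffer pH 8.0 with 0.1% Pluronic / Probe or stimulus: Serine-hydrolase probe FP-Rh, 375 nM pre-mixing / Dosing: 7.94 µM single dose, 0.794% DMSO / Times: enzyme-compound preincubation 30 min, then probe labeling 45 min, 25 °C / Technique: fluorescence polarization (mP), excitation 525 nm, emission 598 nm / Replication: singlicate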
p47phox inh: p47phox (human) inhibition; p47phox/p22phox peptide binding, fluorescence polarization, 2 h; inhibition, % at 24.7 µM; actives 0.53% (n = 220,000); AID 1274;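 active means inhibition above about 30%, limit read from the data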;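 further: 0% = p47phox with labelled peptide and 100% = labelled peptide alone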
Target sequence (P14598 whole entry, looked up): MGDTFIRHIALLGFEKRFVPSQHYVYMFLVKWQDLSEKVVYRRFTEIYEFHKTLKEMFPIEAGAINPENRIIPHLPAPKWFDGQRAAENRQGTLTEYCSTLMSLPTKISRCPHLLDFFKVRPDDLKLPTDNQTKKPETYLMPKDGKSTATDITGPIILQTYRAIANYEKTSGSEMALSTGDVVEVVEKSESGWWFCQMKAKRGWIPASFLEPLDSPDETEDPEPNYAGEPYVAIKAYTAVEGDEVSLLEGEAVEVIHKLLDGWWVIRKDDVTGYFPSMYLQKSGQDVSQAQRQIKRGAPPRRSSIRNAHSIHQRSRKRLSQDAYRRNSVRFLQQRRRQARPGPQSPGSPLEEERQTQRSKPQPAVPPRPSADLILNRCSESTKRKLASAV
Yeast life ext: extends the lifespan of yeast. S. cerevisiae growth with nicotinamide, OD615; deaD strain in restrictive glucose medium. inhibition of the nicotinamide effect, % at 10 µM. actives 0.68% (n = 130,000). AID 775;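 active means inhibition above a set limit, placed 3 SD over the median of all compounds, cut at about 26% in these data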;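 further: 0% = nicotinamide-treated wells and 100% = cells grown without nicotinamide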
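assay system = DeaD-strain S. cerevisiae | measured by = absorbance at 615 nm | probe or stimulus = nicotinamide 1.5 mM | buffer or medium = CSMM-D glucose medium, restrictive | times = 48 h at 30 °C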
sdo1 growth: sdo1-depleted yeast growth rescue; S. cerevisiae sdo1-depleted JHY4D growth rescue, OD600 30 h; hits give high values; pdr5 snq2 efflux-pump mutant strain; z-score at 10 µM; actives 0.21% (n = 140,000); AID 817;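 active means z-score above 3 at both the 24 hr and the 30 hr optical density reads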;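 further: z-score against mean and SD of all compound wells on the same plate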
RBBP9 inh conf: human RBBP9 inhibition, confirmation. inhibition, % at 7.94 µM. actives 36% (n = 410). recombinant RBBP9, FP-Rh probe fluorescence polarization. shares compounds with RBBP9 inh;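 active means inhibition above the hit cutoff derived for the primary screen, cut at about 15% in these data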;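 further: 0% = RBBP9 with DMSO and 100% = wells lacking RBBP9 protein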
* = called active by the depositor; . = not tested or not shown; [ ] = another dose, or the depositor's remark. Shown are actives, neighbours in structure and some others; about 1.6% of the full set was active somewhere.

SMILES | Yeast growth inh | TbHK1 inh | RBBP9 inh | p47phox inh | Yeast life ext | sdo1 growth | RBBP9 inh conf
CC(=O)c1sc2nc(-c3ccco3)ccc2c1N | . | -47 | 21* | -12 | . | . | 35*
CCCCOc1[nH]c2nc(-c3ccco3)n(Cc3ccco3)c(=N)c2c1C#N | -51 | 4 | 18* | -7 | -17 | -0.95 | 11
O=C1CN(C(=O)Cn2ncc(Cl)c(Cl)c2=O)c2ccccc2N1 | . | -8 | -7 | -12 | . | . | .
Cc1ccc(NC(=O)C2CC(=O)N(CCc3ccccc3)C2)c(C)c1 (stereo not drawn) | . | -9 | 0 | 9 | . | . | .
CCNc1ccc2noc3c2c1C(=O)c1ccccc1-3 | -12 | -9 | 28* | -279 | . | -0.58 | -3
CN(C)c1ccc(Nc2nc(-c3cccnc3)cs2)cc1 | -34 | -3 | 20* | -1 | -6 | 0.05 | 22*
CS(=O)(=O)c1ncc(CO)n1Cc1ccccc1 | . | 8 | -3 | 3 | . | . | .
O=C(NCc1ccc(F)cc1)c1c2c(nc3ccccc13)CCC2 | . | -2 | 7 | -7 | . | . | .
Cc1cc(C)c(C)c(S(=O)(=O)N2CCN(c3ccc(O)cc3)CC2)c1C | . | -3 | 2 | -11 | . | . | .
CC/C(=C\C(=O)c1ccncc1)Nc1ccc(O)cc1 | 7 | -37 | 47* | -4 | -7 | -0.67 | 5
CCOc1ccc(NC(=O)c2sccc2-n2cccc2)cc1 | . | -1 | 4 | -5 | . | . | .
Cc1ccccc1NC(=S)N/N=C1\CC(C)(C)Oc2ccc(O)cc21 | . | -6 | 3 | -5 | . | . | .
O=c1oc2c(-c3ccc([N+](=O)[O-])cc3)cc(O)cc2s1 | . | -5 | 43* | -3 | . | . | 8
CCCC(CCC)C(=O)Nc1c[nH]c(=O)[nH]c1=O | -27 | 5 | 17* | -9 | 0 | 0.19 | 6
CC(=O)N1CCc2cc(N=NC3=C(O)CC(C)(C)CC3=O)ccc21 | . | -4 | -7 | -69 | . | . | .
O=C(NCc1ccccc1)c1ccccc1CO | -27 | -1 | -6 | -1 | -1 | 2.2 | .
C=CCn1c(SCC(=O)c2ccc(O)c(O)c2)nnc1-c1ccccc1OC | -58 | 37 | -3 | -6 | -6 | 2.3 | .
CC(C)(C)NC(=O)NC(=O)CN1CCN(c2cccc(Cl)c2)CC1 | . | -10 | -5 | -22 | . | . | .
C/C(=N\NC(=O)c1ccc(CN2CCc3ccccc3C2)cc1)c1ccccc1O | . | 3 | -2 | -11 | . | . | .
Cc1cccc(OCCCC(=O)Nc2ccc(N(C)C)cc2)c1 | -22 | -1 | 18* | -4 | -5 | 0.44 | 26*
C=CCOc1ccc(/C=N/NC(=O)CN2CCOCC2)cc1OCC | . | -4 | -1 | 2 | . | . | .
N#CCc1cnc2ccccc2n1 | . | -5 | 16* | 11 | . | . | 2
COC(=O)C1=NNC2C(=O)N(C3CCCCC3)C(=O)C12 (stereo not drawn) | . | -4 | 2 | 13 | . | . | .
Nc1nonc1C(=O)NCCN=Cc1ccccc1O | 0 | 6 | 0 | -13 | -8 | 1.4 | .
C=CCN(CC=C)Cc1c(O)ccc2c1oc(=O)c1ccccc12 | . | -2 | 25* | . | . | . | 5
SMILES | Yeast growth inh | TbHK1 inh | RBBP9 inh | p47phox inh | Yeast life ext | sdo1 growth | RBBP9 inh conf
O=C(OCC(=O)N1CCN(C(=O)c2ccco2)CC1)c1ccccc1OCc1ccc(Cl)cc1 | -42 | -2 | 20* | -9 | -14 | -0.53 | -32
COc1ccccc1NC(=O)COc1ccc(/C=N/NC(=O)CSCc2ccc(Cl)cc2)cc1 | -59 | 8 | 4 | 15 | -10 | -0.94 | .
COc1ccc(N=Cc2c(O)ccc3ccccc23)cc1 | . | -7 | -1 | -14 | . | . | .
CCC(=O)N=c1n(C)c2ccccc2n1CCOc1ccccc1 | -13 | 0 | 16* | -11 | 3 | 0.47 | 6
O=c1c(Cl)c(Nc2cccc(Cl)c2)cnn1-c1nc2ccccc2s1 | -44 | 32 | -10 | -2 | -2 | -1.1 | .
CCNc1oc(-c2cccc3ccccc23)nc1C#N | -34 | -7 | -8 | 4 | -7 | -1.2 | .
CC(=O)NC(=S)Nc1cccc([N+](=O)[O-])c1 | . | -6 | 17* | -3 | . | . | 1
Cc1c(Br)c(O)c(Br)c2sc(=O)oc12 | . | 3 | 25* | -4 | . | . | 38*
O=C1CC(c2ccccc2)CC(=NCCO)/C1=C(\O)CCCN1C(=O)c2ccccc2C1=O (stereo not drawn) | . | 10 | -1 | -1 | . | . | .
Cc1c(O)ccc(/C(Cc2ccc3ccccc3n2)=N\O)c1O | -17 | 0 | 41* | -11 | -19 | -1.6 | 47*
CS(=O)(=O)N(CC(=O)NCc1ccco1)c1cccc([N+](=O)[O-])c1 | . | 0 | -11 | -8 | . | . | .
CSc1ccccc1Nc1ncnc(N)n1 | . | -3 | -16 | -12 | . | . | .
NC(N)=N/N=C/c1ccc(OCc2ccc(Cl)cc2)cc1 | 78* | 10 | 19* | 54* | -10 | -2.2 | 6
COc1ccc(-n2nc3c(c2NC(=O)c2ccc(S(=O)(=O)N4CCOCC4)cc2)CS(=O)C3)cc1 (stereo not drawn) | . | -5 | 1 | -4 | . | . | .
Cc1noc(N)c1C1(O)C(=O)N(C(C)C)c2ccccc21 (stereo not drawn) | . | 2 | 16* | -7 | . | . | 10
COc1ccc(C2Nc3cccc4cccc(c34)N2)cc1 | . | -9 | 25* | 1 | . | . | 21*
COc1ccc(CCNC(=O)Cn2cnc3scc(-c4ccccc4)c3c2=O)cc1OC | . | -1 | -6 | -10 | . | . | .
CCCCCOC(=O)CC(C(=O)OCCCCC)N1CCCCC1 (stereo not drawn) | -22 | -1 | 1 | -8 | . | 0.75 | .
Oc1ccc(CN2CCN(Cc3ccccc3)CC2)c2cccnc12 | -20 | -1 | 0 | 0 | -16 | 0.18[11.4 µM] | .
Oc1cc(-n2cccn2)c(O)cc1-n1cccn1 | . | 16 | 63* | 8 | . | . | 76*
CCN(C(=O)C1CCCCC1)c1nnc(-c2cccnc2)s1 | 21 | 11 | 14* | -3 | -15 | 0.37 | 9
Cc1ccccc1NC(=O)c1sc2nc3c(c(-c4ccco4)c2c1N)CCCC3 | -46 | -14 | 15* | -5 | -4 | -0.82 | 7
CCc1ccc(OCC(=O)O/N=C(\N)c2cccnc2)cc1 | . | 3 | 15* | -14 | . | . | 8
O=Nc1c(-c2cccc([N+](=O)[O-])c2)nc2ncccn12 | . | -20 | 21* | 4 | . | . | 24*
CC(C)CC1(C)N=C(c2ccccc2)C(=S)N1 (stereo not drawn) | . | -10 | -1 | -8 | . | . | .
O=C(CC1C(=O)NCCN1Cc1ccccc1C(F)(F)F)NCCn1cccn1 (stereo not drawn) | . | 2 | -13 | -1 | . | . | .
CCC(NS(=O)(=O)c1ccc(C)cc1)C(=O)Nc1ccc(NC(C)=O)cc1 (stereo not drawn) | -32 | -14 | 16* | -2 | -12 | 1.2 | 7
Cc1cc(C)c(S(=O)(=O)Nc2cc(SCC(=O)O)c(O)c3ccccc23)cc1C | -10 | 1 | 16* | 4 | 1 | 0.31 | 49*
